Assays:
GCK = biological target: T1, GCK (Homo sapiens, UniProt Q12851); assay: Dose–response of top 10 kinase hits; assay type: biochemical
T1 sequence (Q12851 1-820): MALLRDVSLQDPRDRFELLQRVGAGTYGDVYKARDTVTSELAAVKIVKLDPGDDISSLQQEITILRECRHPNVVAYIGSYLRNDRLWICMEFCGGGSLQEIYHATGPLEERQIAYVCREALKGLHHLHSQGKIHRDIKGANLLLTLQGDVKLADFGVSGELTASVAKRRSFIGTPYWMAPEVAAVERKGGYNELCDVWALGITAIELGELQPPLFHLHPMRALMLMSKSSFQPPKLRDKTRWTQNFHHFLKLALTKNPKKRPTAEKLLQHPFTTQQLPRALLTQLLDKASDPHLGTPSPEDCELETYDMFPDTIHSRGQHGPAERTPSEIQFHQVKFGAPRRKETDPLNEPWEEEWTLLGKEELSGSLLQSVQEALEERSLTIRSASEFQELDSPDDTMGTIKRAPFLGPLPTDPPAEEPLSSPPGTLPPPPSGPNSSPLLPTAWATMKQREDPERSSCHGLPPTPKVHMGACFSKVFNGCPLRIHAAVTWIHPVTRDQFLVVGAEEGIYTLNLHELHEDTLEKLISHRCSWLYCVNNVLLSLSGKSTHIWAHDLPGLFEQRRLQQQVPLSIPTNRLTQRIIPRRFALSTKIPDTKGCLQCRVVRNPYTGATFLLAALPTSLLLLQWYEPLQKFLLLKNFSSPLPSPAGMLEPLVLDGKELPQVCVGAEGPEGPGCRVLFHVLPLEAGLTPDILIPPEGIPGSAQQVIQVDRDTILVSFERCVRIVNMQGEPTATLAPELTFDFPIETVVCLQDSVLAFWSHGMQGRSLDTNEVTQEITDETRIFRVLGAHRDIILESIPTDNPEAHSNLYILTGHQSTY

[1] = test system: TNF expression in THP-1 cells; assay: Cytokine dose–response curves in THP-1 cells; assay type: cell-based, human; settings: read-out: IC50 TNF expression; LPS-stimulated THP-1, 24 h
How it was run: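 THP-1 cells differentiated with PMA (100 nM) for up to 72 h, then rested 24 h in PMA-free RPMI. Pretreated with test compound (3.2 nM–32 μM) or DMSO vehicle, then stimulated with LPS (10 ng/mL). After 24 h, TNF, IL-6 and IL-1β in supernatant measured by Luminex and expressed as percent of vehicle control; n = 3.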

CSNK1G2 = CSNK1G2 (Homo sapiens, UniProt P78368); assay: Dose–response of top 10 kinase hits; assay type: biochemical; settings: read-out: IC50 CSNK1G2, n = 2
Sequence of CSNK1G2 (P78368 whole entry): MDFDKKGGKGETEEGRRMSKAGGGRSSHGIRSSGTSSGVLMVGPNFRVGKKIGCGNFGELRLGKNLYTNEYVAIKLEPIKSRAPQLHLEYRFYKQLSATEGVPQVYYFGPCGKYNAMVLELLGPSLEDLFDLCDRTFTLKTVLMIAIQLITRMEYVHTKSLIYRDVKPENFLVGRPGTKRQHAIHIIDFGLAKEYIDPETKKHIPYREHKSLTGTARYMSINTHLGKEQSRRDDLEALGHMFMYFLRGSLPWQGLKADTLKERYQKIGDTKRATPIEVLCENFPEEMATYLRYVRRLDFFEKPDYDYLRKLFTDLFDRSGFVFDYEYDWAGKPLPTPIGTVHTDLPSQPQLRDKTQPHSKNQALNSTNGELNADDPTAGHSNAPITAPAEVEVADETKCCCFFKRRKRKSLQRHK

CAMKKβ−1 = CAMKKβ−1 (Homo sapiens, UniProt Q96RR4); assay: Dose–response of top 10 kinase hits; assay type: biochemical; settings: read-out: IC50 CAMKKβ−1, n = 2
Sequence of CAMKKβ−1 (Q96RR4 whole entry): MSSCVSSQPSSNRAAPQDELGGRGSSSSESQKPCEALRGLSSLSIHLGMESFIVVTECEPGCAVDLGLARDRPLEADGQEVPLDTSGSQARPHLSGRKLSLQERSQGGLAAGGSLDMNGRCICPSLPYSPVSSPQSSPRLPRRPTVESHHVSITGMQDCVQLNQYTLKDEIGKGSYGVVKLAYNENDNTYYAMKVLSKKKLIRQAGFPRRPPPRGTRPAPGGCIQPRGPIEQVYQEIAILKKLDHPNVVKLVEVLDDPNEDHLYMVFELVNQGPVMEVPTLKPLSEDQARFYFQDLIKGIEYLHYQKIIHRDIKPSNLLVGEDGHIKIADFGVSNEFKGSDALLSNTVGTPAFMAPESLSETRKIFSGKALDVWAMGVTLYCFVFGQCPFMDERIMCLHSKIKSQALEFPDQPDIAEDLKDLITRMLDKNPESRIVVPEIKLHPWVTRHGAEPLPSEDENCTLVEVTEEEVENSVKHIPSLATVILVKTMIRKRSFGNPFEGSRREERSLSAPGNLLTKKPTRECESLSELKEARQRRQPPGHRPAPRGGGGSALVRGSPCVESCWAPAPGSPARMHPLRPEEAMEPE

## CCCn1c(NC(=O)c2cccc(C(N)=O)c2)nc2ccc(CN3CCCCC3)cc21 [HS-276]
GCK; from dose–response IC50 values
  TAK1 more potently inhibited than GCK: 4.1 fold
GCK; read-out: IC50 GCK, dose–response, n = 2
  IC50: 33 nM
[1]
  IC50: 138 nM
CSNK1G2
  IC50: 809 nM
CAMKKβ−1
  IC50: 1280 nM
